Source: ChEMBL document CHEMBL4330168, “Monomeric and Dimeric Cytotoxic Guaianolide-Type Sesquiterpenoids from the Aerial Parts of Chrysanthemum indicum” (J Nat Prod, 2019)

Legend:
CNE = assay: Cytotoxicity against human CNE1 cells after 48 hrs by MTT assay; type: functional, cell-based
How it was run: (§1)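 Growth inhibition in nasopharyngeal carcinoma lines (CNE1, CNE2, HONE-1, SUNE-1) and HT-29 colon cells. IC50 values are the mean ± SD of three experiments, with cisplatin as positive control.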

CNE-2 = assay: Cytotoxicity against human CNE2 cells after 48 hrs by MTT assay; type: functional, cell-based; settings: CNE-2, 48 h; how it was run: as §1
HONE1 cell line [1] = assay: Cytotoxicity against human HONE1 cells after 48 hrs by MTT assay; type: functional, cell-based; settings: HONE1, 48 h; how it was run: as §1
SUNE1 = assay: Cytotoxicity against human SUNE1 cells after 48 hrs by MTT assay; type: functional, cell-based; settings: SUNE1, 48 h; how it was run: as §1
HT-29 = assay: Cytotoxicity against human HT-29 cells after 48 hrs by MTT assay; type: functional, cell-based; settings: HT-29, 48 h; how it was run: as §1
HONE1 cell line [2] = assay: Induction of apoptosis in human HONE1 cells assessed as live cells at 1 uM after 48 hrs by Annexin V-FITC/propidium iodide staining based flow cytometry (reference value: 96.16%); type: functional
HONE1 cell line [3] = assay: Induction of apoptosis in human HONE1 cells assessed as early apoptotic cells at 1 uM after 48 hrs by Annexin V-FITC/propidium iodide staining based flow cytometry (reference value: 3.24%); type: functional
HONE1 cell line [4] = assay: Induction of apoptosis in human HONE1 cells assessed as late apoptotic cells at 1 uM after 48 hrs by Annexin V-FITC/propidium iodide staining based flow cytometry (reference value: 0.37%); type: functional
HONE1 cell line [5] = assay: Induction of apoptosis in human HONE1 cells assessed as necrotic cells at 1 uM after 48 hrs by Annexin V-FITC/propidium iodide staining based flow cytometry (reference value: 0.23%); type: functional
HONE1 cell line [6] = assay: Induction of apoptosis in human HONE1 cells assessed as live cells at 3 uM after 48 hrs by Annexin V-FITC/propidium iodide staining based flow cytometry (reference value: 96.16%); type: functional
HONE1 cell line [7] = assay: Induction of apoptosis in human HONE1 cells assessed as early apoptotic cells at 3 uM after 48 hrs by Annexin V-FITC/propidium iodide staining based flow cytometry (reference value: 3.24%); type: functional
HONE1 cell line [8] = assay: Induction of apoptosis in human HONE1 cells assessed as late apoptotic cells at 3 uM after 48 hrs by Annexin V-FITC/propidium iodide staining based flow cytometry (reference value: 0.37%); type: functional
HONE1 cell line [9] = assay: Induction of apoptosis in human HONE1 cells assessed as necrotic cells at 3 uM after 48 hrs by Annexin V-FITC/propidium iodide staining based flow cytometry (reference value: 0.23%); type: functional
HONE1 cell line [10] = assay: Induction of apoptosis in human HONE1 cells assessed as live cells at 5 uM after 48 hrs by Annexin V-FITC/propidium iodide staining based flow cytometry (reference value: 96.16%); type: functional
HONE1 cell line [11] = assay: Induction of apoptosis in human HONE1 cells assessed as early apoptotic cells at 5 uM after 48 hrs by Annexin V-FITC/propidium iodide staining based flow cytometry (reference value: 3.24%); type: functional
HONE1 cell line [12] = assay: Induction of apoptosis in human HONE1 cells assessed as late apoptotic cells at 5 uM after 48 hrs by Annexin V-FITC/propidium iodide staining based flow cytometry (reference value: 0.37%); type: functional
HONE1 cell line [13] = assay: Induction of apoptosis in human HONE1 cells assessed as necrotic cells at 5 uM after 48 hrs by Annexin V-FITC/propidium iodide staining based flow cytometry (reference value: 0.23%); type: functional
HONE1 cell line [14] = assay: Induction of apoptosis in human HONE1 cells assessed as live cells at 10 uM after 48 hrs by Annexin V-FITC/propidium iodide staining based flow cytometry (reference value: 96.16%); type: functional
HONE1 cell line [15] = assay: Induction of apoptosis in human HONE1 cells assessed as early apoptotic cells at 10 uM after 48 hrs by Annexin V-FITC/propidium iodide staining based flow cytometry (reference value: 3.24%); type: functional
HONE1 cell line [16] = assay: Induction of apoptosis in human HONE1 cells assessed as late apoptotic cells at 10 uM after 48 hrs by Annexin V-FITC/propidium iodide staining based flow cytometry (reference value: 0.37%); type: functional
HONE1 cell line [17] = assay: Induction of apoptosis in human HONE1 cells assessed as necrotic cells at 10 uM after 48 hrs by Annexin V-FITC/propidium iodide staining based flow cytometry (reference value: 0.23%); type: functional
HONE1 cell line [18] = assay: Induction of apoptosis in human HONE1 cells assessed as live cells at 20 uM after 48 hrs by Annexin V-FITC/propidium iodide staining based flow cytometry (reference value: 96.16%); type: functional
HONE1 cell line [19] = assay: Induction of apoptosis in human HONE1 cells assessed as early apoptotic cells at 20 uM after 48 hrs by Annexin V-FITC/propidium iodide staining based flow cytometry (reference value: 3.24%); type: functional
HONE1 cell line [20] = assay: Induction of apoptosis in human HONE1 cells assessed as late apoptotic cells at 20 uM after 48 hrs by Annexin V-FITC/propidium iodide staining based flow cytometry (reference value: 0.37%); type: functional
HONE1 cell line [21] = assay: Induction of apoptosis in human HONE1 cells assessed as necrotic cells at 20 uM after 48 hrs by Annexin V-FITC/propidium iodide staining based flow cytometry (reference value: 0.23%); type: functional
HONE1 cell line [22] = assay: Cell cycle arrest in human HONE1 cells assessed as accumulation at G0/G1 phase at 3 uM after 48 hrs by propidium iodide staining based flow cytometry (reference value: 55%); type: functional
HONE1 cell line [23] = assay: Cell cycle arrest in human HONE1 cells assessed as accumulation at G2/M phase at 3 uM after 48 hrs by propidium iodide staining based flow cytometry (reference value: 0.3%); type: functional
HONE1 cell line [24] = assay: Cell cycle arrest in human HONE1 cells assessed as accumulation at S phase at 3 uM after 48 hrs by propidium iodide staining based flow cytometry (reference value: 44.7%); type: functional
HONE1 cell line [25] = assay: Cell cycle arrest in human HONE1 cells assessed as accumulation at G0/G1 phase at 5 uM after 48 hrs by propidium iodide staining based flow cytometry (reference value: 55%); type: functional
HONE1 cell line [26] = assay: Cell cycle arrest in human HONE1 cells assessed as accumulation at G2/M phase at 5 uM after 48 hrs by propidium iodide staining based flow cytometry (reference value: 0.3%); type: functional
HONE1 cell line [27] = assay: Cell cycle arrest in human HONE1 cells assessed as accumulation at S phase at 5 uM after 48 hrs by propidium iodide staining based flow cytometry (reference value: 44.7%); type: functional
HONE1 cell line [28] = assay: Cell cycle arrest in human HONE1 cells assessed as accumulation at G0/G1 phase at 10 uM after 48 hrs by propidium iodide staining based flow cytometry (reference value: 55%); type: functional
HONE1 cell line [29] = assay: Cell cycle arrest in human HONE1 cells assessed as accumulation at G2/M phase at 10 uM after 48 hrs by propidium iodide staining based flow cytometry (reference value: 0.3%); type: functional
HONE1 cell line [30] = assay: Cell cycle arrest in human HONE1 cells assessed as accumulation at S phase at 10 uM after 48 hrs by propidium iodide staining based flow cytometry (reference value: 44.7%); type: functional
HONE1 cell line [31] = assay: Cell cycle arrest in human HONE1 cells assessed as accumulation at G0/G1 phase at 20 uM after 48 hrs by propidium iodide staining based flow cytometry (reference value: 55%); type: functional
HONE1 cell line [32] = assay: Cell cycle arrest in human HONE1 cells assessed as accumulation at G2/M phase at 20 uM after 48 hrs by propidium iodide staining based flow cytometry (reference value: 0.3%); type: functional
HONE1 cell line [33] = assay: Cell cycle arrest in human HONE1 cells assessed as accumulation at S phase at 20 uM after 48 hrs by propidium iodide staining based flow cytometry (reference value: 44.7%); type: functional

## C/C=C(\C)C(=O)O[C@H]1C[C@@](C)(O)[C@@H]2CC(=O)C(C)=C2[C@H]2OC(=O)[C@@H](C)[C@H]12
CNE
  IC50: > 10 µM
CNE-2
  IC50: > 10 µM
HONE1 cell line [1]
  IC50: > 10 µM
SUNE1
  IC50: > 10 µM
HT-29
  IC50: > 10 µM

## C=C1C(=O)O[C@H]2[C@H]1[C@@H](OC(=O)/C(C)=C/C)C[C@@](C)(O)[C@]13C=C[C@](C)([C@H]21)[C@]1(C3)C(=O)O[C@@H]2[C@H]3C(C)=CC[C@H]3[C@](C)(O)C[C@H](OC(=O)/C(C)=C/C)[C@H]21
CNE
  IC50: 4.6 µM
CNE-2
  IC50: 6 µM
HONE1 cell line [1]
  IC50: 3.5 µM
SUNE1
  IC50: 4.3 µM
HT-29
  IC50: 9.6 µM
HONE1 cell line [2]
  Activity: 96.45%
HONE1 cell line [3]
  Activity: 2.2%
HONE1 cell line [4]
  Activity: 1.14%
HONE1 cell line [5]
  Activity: 0.21%
HONE1 cell line [6]
  Activity: 96.38%
HONE1 cell line [7]
  Activity: 3.01%
HONE1 cell line [8]
  Activity: 0.45%
HONE1 cell line [9]
  Activity: 0.16%
HONE1 cell line [10]
  Activity: 81.86%
HONE1 cell line [11]
  Activity: 15%
HONE1 cell line [12]
  Activity: 2.61%
HONE1 cell line [13]
  Activity: 0.53%
HONE1 cell line [14]
  Activity: 65.22%
HONE1 cell line [15]
  Activity: 10.54%
HONE1 cell line [16]
  Activity: 23.45%
HONE1 cell line [17]
  Activity: 0.79%
HONE1 cell line [18]
  Activity: 56.74%
HONE1 cell line [19]
  Activity: 9.33%
HONE1 cell line [20]
  Activity: 27.85%
HONE1 cell line [21]
  Activity: 6.08%
HONE1 cell line [22]
  Activity: 44.75%
HONE1 cell line [23]
  Activity: 5.93%
HONE1 cell line [24]
  Activity: 49.32%
HONE1 cell line [25]
  Activity: 50.22%
HONE1 cell line [26]
  Activity: 7.52%
HONE1 cell line [27]
  Activity: 42.25%
HONE1 cell line [28]
  Activity: 40.89%
HONE1 cell line [29]
  Activity: 16.52%
HONE1 cell line [30]
  Activity: 42.59%
HONE1 cell line [31]
  Activity: 14.01%
HONE1 cell line [32]
  Activity: 38.22%
HONE1 cell line [33]
  Activity: 47.77%

## C/C=C(/C)C(=O)O[C@H]1C[C@@](C)(O)[C@@H]2CC(=O)C(C)=C2[C@H]2OC(=O)[C@@H](C)[C@H]12
CNE
  IC50: > 10 µM
CNE-2
  IC50: > 10 µM
HONE1 cell line [1]
  IC50: > 10 µM
SUNE1
  IC50: > 10 µM
HT-29
  IC50: > 10 µM

## CC1=CC[C@@H]2[C@H]1[C@H]1OC(=O)[C@@H](C)[C@@H]1[C@H](O)C[C@@]2(C)O
CNE
  IC50: > 10 µM
CNE-2
  IC50: > 10 µM
HONE1 cell line [1]
  IC50: > 10 µM
SUNE1
  IC50: > 10 µM
HT-29
  IC50: > 10 µM
